The source of these data is publication PMC4207547 (Journal of Medicinal Chemistry, 2014).

In the first test the test system is CXCR1.
Assay: not given
Conditions: cited from earlier work.
As for `CC(C)Cc1ccc([C@@H](C)C(=O)NS(C)(=O)=O)cc1` [reparixin, Reparixin], the “effect on CXCL8 binding to CXCR1, in words” value is given as “no effect”.

Another test has as its target T1, CXCR2 (Homo sapiens, UniProt P25025).
T1 sequence (P25025 1-360): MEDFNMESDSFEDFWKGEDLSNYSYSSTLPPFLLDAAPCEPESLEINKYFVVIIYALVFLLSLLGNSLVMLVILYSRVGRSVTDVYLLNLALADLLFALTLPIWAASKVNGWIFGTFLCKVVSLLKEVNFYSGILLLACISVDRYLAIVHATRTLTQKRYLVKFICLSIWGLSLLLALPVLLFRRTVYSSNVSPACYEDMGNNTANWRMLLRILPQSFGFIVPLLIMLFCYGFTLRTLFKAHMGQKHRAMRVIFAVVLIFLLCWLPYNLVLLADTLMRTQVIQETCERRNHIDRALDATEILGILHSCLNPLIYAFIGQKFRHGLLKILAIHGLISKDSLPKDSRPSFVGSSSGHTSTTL
In words: CXCL1-stimulated Ca2+ flux in whole human neutrophils. Format: cell-based. As to conditions: CXCL1-stimulated Ca2+ flux, hPMNs. An outline of the steps: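 Human neutrophils were isolated from blood by dextran sedimentation, Histopaque 1077 gradient and hypotonic RBC lysis (>95% pure, >98% viable). Cells were loaded with FLIPR Calcium 3 dye in HEPES-buffered Ca/Mg-free HBSS with compound or 1% DMSO for 30 min at 37 °C, then resuspended in HEPES-HBSS with Ca2+/Mg2+ and challenged with CXCL1.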
For `COC(=O)c1ccccc1CSc1ccc(C(=O)Nc2ccc(F)cc2)cn1` [Compound 50, Methyl 2-((5-(4-Fluorophenylcarbamoyl)pyridin-2-ylthio)methyl)benzoate], the “fold improvement in potency relative to 2-carboxylate 51” value is 2 fold. Take `O=C(c1ccc(SCc2ccccc2B(O)O)nc1)N(Cc1ccncc1)c1ccc(F)cc1` [Compound 61, 2-((5-((4-Fluorophenyl)(pyridin-4-ylmethyl)carbamoyl)pyridin-2-ylthio)methyl)phenylboronic acid]: the “fold lower potency than 60” value is reported as 11 fold.

With `O=C(Nc1ccc(F)cc1)c1ccc(SCc2ccccc2-c2nn[nH]n2)nc1` [Compound 52, 6-(2-(2H-Tetrazol-5-yl)benzylthio)-N-(4-fluorophenyl)nicotinamide], the “fold improvement in potency relative to 2-carboxylate 51” value was about 10 fold.

`O=C(Nc1ccc(O)cc1)c1ccc(SCc2ccccc2B(O)O)nc1` [Compound 58, 2-((5-(4-Hydroxyphenylcarbamoyl)pyridin-2-ylthio)methyl)phenylboronic acid]: the “fold reduction in activity relative to 7” value was found to be 3 fold. Same read-out and setting: the entry for `CC1(C)OB(c2ccccc2CSc2ccc(C(=O)Nc3ccc(F)cc3)cn2)OC1(C)C` [Compound 53, N-(4-Fluorophenyl)-6-(2-(4,4,5,5-tetramethyl-1,3,2-dioxaborolan-2-yl)benzylthio)nicotinamide] is “approximately 7 fold”; for `O=C(Nc1ccc(OC(F)(F)F)cc1)c1ccc(SCc2ccccc2B(O)O)nc1` [Compound 54, 2-((5-(4-(Trifluoromethoxy)phenylcarbamoyl)pyridin-2-ylthio)methyl)phenylboronic acid] it is 7 fold. Still for that read-out and setting: the figure for `O=C(Nc1ccncc1)c1ccc(SCc2ccccc2B(O)O)nc1` [Compound 57, 2-((5-(Pyridin-4-ylcarbamoyl)pyridin-2-ylthio)methyl)phenylboronic acid] is 14 fold; for `O=C(Nc1ccc(F)cn1)c1ccc(SCc2ccccc2B(O)O)nc1` [Compound 59, 2-((5-(5-Fluoropyridin-2-ylcarbamoyl)pyridin-2-ylthio)methyl)phenylboronic acid] it is 8 fold.

The test is the same for the next values; noted with them: hPMNs; SAR discussion.
On to `O=C(O)c1ccc(NC(=O)c2ccc(SCc3ccccc3B(O)O)nc2)cc1` [Compound 55, 4-(6-(2-Boronobenzylthio)nicotinamido)benzoic acid], for which the “activity against CXCL1-stimulated Ca2+ flux, in words” value (from here on “activity … in words”) is reported as “abrogated all activity”.

For the compound `CCOP(=O)(CSc1ccc(C(=O)Nc2ccc(F)cc2)cn1)OCC` [Compound 12, Diethyl (5-(4-fluorophenylcarbamoyl)pyridin-2-ylthio)methylphosphonate], the “activity … in words” value is “loss of activity”.

With `O=C(Nc1ccc(-c2nn[nH]n2)cc1)c1ccc(SCc2ccccc2B(O)O)nc1` [Compound 56, 2-((5-(4-(2H-Tetrazol-5-yl)phenylcarbamoyl)pyridin-2-ylthio)methyl)phenylboronic acid], the “activity … in words” value is listed as “abrogated all activity”. Regarding `O=C(Nc1ccc(F)cc1)c1ccc(Sc2ccccc2)nc1` [Compound 45, N-(4-Fluorophenyl)-6-(phenylthio)nicotinamide], the “activity … in words” value is “loss of activity”. For `O=C(c1ccc(SCc2ccccc2B(O)O)nc1)N(CC1CCCCN1)c1ccc(F)cc1` (stereo not shown) [Compound 62, 2-((5-((4-Fluorophenyl)(piperidin-2-ylmethyl)carbamoyl)pyridin-2-ylthio)methyl)phenylboronic acid], the “activity … in words” value is “completely devoid of activity”. Consider `COC(=O)c1cccc(CSc2ccc(C(=O)Nc3ccc(F)cc3)cn2)c1` [Compound 48, Methyl 3-((5-(4-Fluorophenylcarbamoyl)pyridin-2-ylthio)methyl)benzoate], for which the “activity … in words” value was “inactive”. As for `O=C(Nc1ccc(F)cc1)c1ccc(SC[N+](=O)[O-])nc1` [Compound 11, N-(4-Fluorophenyl)-6-(nitromethylthio)nicotinamide], the “activity … in words” value is given as “loss of activity”.

In the case of `O=C(O)CN(C(=O)c1ccc(SCc2ccccc2B(O)O)nc1)c1ccc(F)cc1` [Compound 63, 2-(6-(2-Boronobenzylthio)-N-(4-fluorophenyl)nicotinamido)acetic acid], the “activity … in words” value is reported as “A similar finding”. Consider `O=C(Nc1ccc(F)cc1)c1ccc(SCS(=O)(=O)c2ccccc2)nc1` [Compound 10, N-(4-Fluorophenyl)-6-(phenylsulfonylmethylthio)nicotinamide], for which the “activity … in words” value is “loss of activity”. For `O=C(Nc1ccc(F)cc1)c1ccc(SC2CCOC2=O)nc1` (stereo not shown) [Compound 9, N-(4-Fluorophenyl)-6-(2-oxotetrahydrofuran-3-ylthio)nicotinamide], the “activity … in words” value was “loss of activity”. As for `COC(=O)c1ccc(CSc2ccc(C(=O)Nc3ccc(F)cc3)cn2)cc1` [Compound 46, Methyl 4-((5-(4-Fluorophenylcarbamoyl)pyridin-2-ylthio)methyl)benzoate], the “activity … in words” value is “inactive”.

Still in this test, the particulars now being: inhibition of CXCL1-stimulated Ca2+ flux in whole hPMNs; mean ± standard error.
As a reminder, the IC50 is the concentration that inhibits the measured activity by half. High values mean lower potency, low ones higher potency. Regarding “N-(4-Fluorophenyl)-6-(4-(5-methyl-1,2,4-oxadiazol-3-yl)benzylthio)nicotinamide [Compound 18]”, the IC50 is over 5 µM.

Still in this test, the particulars now being: read-out: inhibition of CXCL1-mediated intracellular Ca2+ release.
As a reminder, the inhibition is how much of the control response was suppressed. `O=C(Nc1ccc(F)cc1)c1ccc(SCC2CCCCO2)nc1` (stereo not shown) [Compound 13, N-(4-Fluorophenyl)-6-((tetrahydro-2H-pyran-2-yl)methylthio)nicotinamide]: the inhibition at 5 µM is over 50%. Consider `O=C(Nc1ccc(F)cc1)c1ccc(SCc2ccc([N+](=O)[O-])o2)nc1` [Compound 22, N-(4-Fluorophenyl)-6-((5-nitrofuran-2-yl)methylthio)nicotinamide], for which the inhibition at 5 µM was over 50%. On to `O=C(Nc1ccc(F)cc1)c1ccc(SCC2CCCO2)nc1` (stereo not shown) [Compound 20, N-(4-Fluorophenyl)-6-((tetrahydrofuran-2-yl)methylthio)nicotinamide], for which the inhibition at 5 µM was over 50%.

In the case of `O=C(Nc1ccc(F)cc1)c1ccc(SCc2ccccc2)nc1` [Compound 30, 6-(Benzylthio)-N-(4-fluorophenyl)nicotinamide], the inhibition at 5 µM was over 50%. Turning to `O=C(Nc1ccc(F)cc1)c1ccc(SCc2ccc(Cl)c(Cl)c2)nc1` [Compound 43, 6-(3,4-Dichlorobenzylthio)-N-(4-fluorophenyl)nicotinamide], the inhibition at 5 µM is over 50%.

As to `O=C(Nc1ccc(F)cc1)c1ccc(SCC2CCOCC2)nc1` [Compound 17, N-(4-Fluorophenyl)-6-((tetrahydro-2H-pyran-4-yl)methylthio)nicotinamide], the inhibition at 5 µM is over 50%. For the compound `O=C(Nc1ccc(F)cc1)c1ccc(SCc2ccncc2)nc1` [Compound 15, N-(4-Fluorophenyl)-6-(pyridin-4-ylmethylthio)nicotinamide], the inhibition at 5 µM was over 50%.
